Experiments:
MCF7 = experiment: Inhibition of the growth of human breast cancer MCF-7 cells done for 96 hr at 37 degree C with compound; conditions: MCF7, 96 h
[1] = Concentration required to inhibit the growth of HOP-6 human lung cancer cells by 50%; format: functional; conditions: Cancer cell lines
Outline: (§1)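 NCI 55 human cancer cell line panel screen; GI50 is the concentration giving 50% growth inhibition; compounds tested over 10^-4 to 10^-8 M.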

SF-539 = experiment: Concentration required to inhibit the growth of SF-539 human CNS cancer cells by 50%; format: functional
Outline: as §1

SN12C = experiment: Concentration required to inhibit the growth of SN12C human renal cancer cells by 50%; format: functional
Outline: as §1

HCT-116 = experiment: Concentration required to inhibit the growth of HCT116 human colon cancer cells by 50%; format: functional
Outline: as §1

DU-145 = experiment: Concentration required to inhibit the growth of DU-145 human prostate cancer cells by 50%; format: functional
Outline: as §1

OVCAR-3 = experiment: Concentration required to inhibit the growth of OVCAR-3 human ovarian cancer cells by 50%; format: functional
Outline: as §1

MDA-MB-435 = experiment: Concentration required to inhibit the growth of MDA-MB-435 human breast cancer cells by 50%; format: functional
Outline: as §1

UACC-62 = experiment: Concentration required to inhibit the growth of UACC-62 human melanoma cells by 50%; format: functional
Outline: as §1

[2] = Mean graph midpoint (MGM) against a panel of human tumor cell lines; format: functional
Outline: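 NCI 55 cell line panel; mean graph midpoint is the mean concentration giving 50% growth inhibition across all cell lines successfully evaluated; tested range 10^-4 to 10^-8 M, so 0.01 µM is the […] possible value.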

Steryl-sulfatase = molecular target: T1, Steryl-sulfatase (Homo sapiens, UniProt P08842); experiment: Inhibitory concentration against steroid sulfatase in placental microsomes; set-up: species or system Placenta
T1 sequence (P08842 whole entry): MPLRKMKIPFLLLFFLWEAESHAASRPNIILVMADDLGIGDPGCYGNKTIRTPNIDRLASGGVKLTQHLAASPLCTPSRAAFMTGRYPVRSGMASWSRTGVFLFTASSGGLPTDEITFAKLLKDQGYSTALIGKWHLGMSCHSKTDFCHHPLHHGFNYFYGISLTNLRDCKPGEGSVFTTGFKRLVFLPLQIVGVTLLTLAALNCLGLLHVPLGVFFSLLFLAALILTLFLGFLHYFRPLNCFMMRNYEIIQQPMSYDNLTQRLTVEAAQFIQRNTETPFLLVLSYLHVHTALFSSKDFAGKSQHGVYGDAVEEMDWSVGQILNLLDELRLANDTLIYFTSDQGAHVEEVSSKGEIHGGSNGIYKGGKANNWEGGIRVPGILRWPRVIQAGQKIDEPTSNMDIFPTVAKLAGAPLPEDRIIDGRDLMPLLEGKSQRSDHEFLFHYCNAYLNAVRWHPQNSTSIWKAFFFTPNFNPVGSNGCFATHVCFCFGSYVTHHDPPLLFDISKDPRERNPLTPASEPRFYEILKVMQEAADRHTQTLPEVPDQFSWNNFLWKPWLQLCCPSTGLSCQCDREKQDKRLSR

Mus musculus = experiment: Reduction of tumor growth in female mice transplanted with xenografts derived from MDA-MB-435 (ER-) human breast cancer cells after 28 days of treatment at 20 mg/kg oral dose; format: functional, organism-based; set-up: dose 20 mg/kg, route oral; conditions: MDA-MB-435, 672 h
Outline: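 Oral daily dosing for 28 days. Drug was dissolved in minimal THF, then diluted with propylene glycol. Vehicle controls received THF/propylene glycol. Groups were 12 female mice bearing MDA-MB-435 xenografts, with dosing started at 100-200 mm³. Tumour length and width were measured weekly, volume = l × w²/2, and monitoring continued 28 days after dosing. Growth was compared with controls by Student's t test.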

Row | Structure (SMILES) | GI50 (MCF7) [nM] | GI50 [1] [nM] | GI50 (SF-539) [nM] | GI50 (SN12C) [nM] | GI50 (HCT-116) [nM] | GI50 (DU-145) [nM] | GI50 (OVCAR-3) [nM] | GI50 (MDA-MB-435) [nM] | MGM [2] [µM] | other results
1 | CCOc1cc2c(cc1OS(N)(=O)=O)CC[C@@H]1[C@@H]2CC[C@]2(C)[C@@H](O)CC[C@@H]12 | 610 |  |  |  |  |  |  |  |  | 
2 | C[S+]([O-])c1cc2c(cc1O)CC[C@@H]1[C@@H]2CC[C@]2(C)C(=O)CC[C@@H]12 (some centres undefined) | > 10000 |  |  |  |  |  |  |  |  | 
3 | Cc1cc2c(cc1OS(N)(=O)=O)CC[C@@H]1[C@@H]2CC[C@]2(C)C(=O)CC[C@@H]12 | 260 |  |  |  |  |  |  |  |  | 
4 | C[C@]12CC[C@@H]3c4cc(Br)c(O)cc4CC[C@H]3[C@@H]1CCC2=O | 33000 |  |  |  |  |  |  |  |  | 
5 | CCSc1cc2c(cc1O)CC[C@@H]1[C@@H]2CC[C@]2(C)[C@@H](O)CC[C@@H]12 | 23200 | 16000 | 16000 | 18000 | 8500 | 24000 | 14000 | 2000 | 10 | GI50 (UACC-62): 11000 nM
6 | CCc1cc2c(cc1O)CC[C@@H]1[C@@H]2CC[C@]2(C)C(=O)CC[C@@H]12 | 57600 |  |  |  |  |  |  |  |  | 
7 | C[C@]12CC[C@@H]3c4cc(I)c(O)cc4CC[C@H]3[C@@H]1CCC2=O | 38000 |  |  |  |  |  |  |  |  | 
8 | CCc1cc2c(cc1OS(N)(=O)=O)CC[C@@H]1[C@@H]2CC[C@]2(C)C(=O)CC[C@@H]12 | 340 | < 10 | < 10 | < 10 | < 10 | < 10 | < 10 | < 10 | 0.014 | IC50 (Steryl-sulfatase): 1800 nM; GI50 (UACC-62): < 10 nM
9 | CSc1cc2c(cc1O)CC[C@@H]1[C@@H]2CC[C@]2(C)[C@@H](O)CC[C@@H]12 | 3960 |  |  |  |  |  |  |  |  | 
10 | COc1cc2c(cc1OS(N)(=O)=O)CC[C@@H]1[C@@H]2CC[C@]2(C)[C@@H](O)CC[C@@H]12 |  |  |  |  |  |  |  |  |  | IC50 (Steryl-sulfatase): 34 nM; IC50 (Mus musculus): 33000 nM
11 | COc1cc2c(cc1OS(=O)(=O)N(C)C)CC[C@@H]1[C@@H]2CC[C@]2(C)C(=O)CC[C@@H]12 | > 10000 |  |  |  |  |  |  |  |  | 
12 | CSc1cc2c(cc1OS(N)(=O)=O)CC[C@@H]1[C@@H]2CC[C@]2(C)C(=O)CC[C@@H]12 | 400 | 35000 | 45 | 760 | 88 | 22000 | 12 | < 10 | 0.229 | IC50 (Steryl-sulfatase): 120 nM; GI50 (UACC-62): 52 nM
13 | CSc1cc2c(cc1O)CC[C@@H]1[C@@H]2CC[C@]2(C)C(=O)CC[C@@H]12 | 33400 | 27000 | 14000 | 19000 | 20000 | 85000 | 22000 | 12000 | 20.4 | GI50 (UACC-62): 12000 nM
14 | CCc1cc2c(cc1O)CC[C@@H]1[C@@H]2CC[C@]2(C)[C@@H](O)CC[C@@H]12 | 10500 | 6100 | 3300 | 7300 | 3500 | 11000 | 2900 | 1700 | 6.5 | 
15 | CCOc1cc2c(cc1O)CC[C@@H]1[C@@H]2CC[C@]2(C)C(=O)CC[C@@H]12 | 9040 |  |  |  |  |  |  |  |  | 
16 | C[C@]12CC[C@@H]3c4cc(Br)c(OS(N)(=O)=O)cc4CC[C@H]3[C@@H]1CCC2=O | 6950 |  |  |  |  |  |  |  |  | 
17 | C[C@]12CC[C@@H]3c4cc(I)c(OS(N)(=O)=O)cc4CC[C@H]3[C@@H]1CCC2=O | 1590 |  |  |  |  |  |  |  |  | 
18 | COc1cc2c(cc1OS(=O)(=O)NC(C)=O)CC[C@@H]1[C@@H]2CC[C@]2(C)C(=O)CC[C@@H]12 | 168000 |  |  |  |  |  |  |  |  | 
19 | CCSc1cc2c(cc1O)CC[C@@H]1[C@@H]2CC[C@]2(C)C(=O)CC[C@@H]12 | 31900 |  |  |  |  |  |  |  |  | 
20 | CCc1cc2c(cc1OS(N)(=O)=O)CC[C@@H]1[C@@H]2CC[C@]2(C)[C@@H](O)CC[C@@H]12 | 70 | < 10 | < 10 | 40 | < 10 | < 10 | < 10 | < 10 | 0.016 | IC50 (Steryl-sulfatase): 1000 nM; GI50 (UACC-62): < 10 nM
21 | CCOc1cc2c(cc1OS(N)(=O)=O)CC[C@@H]1[C@@H]2CC[C@]2(C)C(=O)CC[C@@H]12 | 4840 |  |  |  |  |  |  |  |  | IC50 (Steryl-sulfatase): 890 nM
22 | CSc1cc2c(cc1OS(N)(=O)=O)CC[C@@H]1[C@@H]2CC[C@]2(C)[C@@H](O)CC[C@@H]12 | 430 |  |  |  |  |  |  |  |  | 
23 | COc1cc2c(cc1OS(N)(=O)=O)CC[C@@H]1[C@@H]2CC[C@]2(C)C(=O)CC[C@@H]12 | 300 | 160 | 120 | 600 | 65 | 320 | < 10 | < 10 | 0.095 | IC50 (Steryl-sulfatase): 42 nM; GI50 (UACC-62): 17 nM
24 | C[C@]12CC[C@@H]3c4cc(S(C)(=O)=O)c(O)cc4CC[C@H]3[C@@H]1CCC2=O | 66000 |  |  |  |  |  |  |  |  | 
25 | CCSc1cc2c(cc1OS(N)(=O)=O)CC[C@@H]1[C@@H]2CC[C@]2(C)C(=O)CC[C@@H]12 | 35200 | 6900 | 1400 | 11000 | 3200 | 13000 | 2300 | 2200 | 5.62 | GI50 (UACC-62): 5900 nM
26 | COc1cc2c(cc1O)CC[C@@H]1[C@@H]2CC[C@]2(C)C(=O)CC[C@@H]12 | 21300 |  |  |  |  |  |  |  |  | 
27 | CCSc1cc2c(cc1OS(N)(=O)=O)CC[C@@H]1[C@@H]2CC[C@]2(C)[C@@H](O)CC[C@@H]12 | 23400 |  |  |  |  |  |  |  |  | 
28 | COc1cc2c(cc1O)CC[C@@H]1[C@@H]2CC[C@]2(C)[C@@H](O)CC[C@@H]12 [2-METHOXYESTRADIOL] |  | 700 | 320 | 950 | 470 | 1800 | 210 | 80 | 1.3 | GI50 (UACC-62): 360 nM
29 | C[C@]12CC[C@@H]3c4ccc(OS(N)(=O)=O)cc4CC[C@H]3[C@@H]1CCC2=O [EMATE] |  |  |  |  |  |  |  |  |  | IC50 (Steryl-sulfatase): 22 nM
